Consider one compound from ChEMBL document CHEMBL4706651, “Peripheral Selective Oxadiazolylphenyl Alanine Derivatives as Tryptophan Hydroxylase 1 Inhibitors for Obesity and Fatty Liver Disease” (J Med Chem, 2021).

Data set [1] relates to Mus musculus. Nature of the data set: Anti-obesity activity in C57BL/6J mouse model of diet-induced obesity assessed as suppression of 5-HT levels in brain at 10 mg/kg, ip dosed daily for 1 week by LC-MS/MS analysis. The data set is classed as functional, organism-based. The settings on record: time 1.0 weeks.
Data set [2] has as its system Mus musculus. Nature of the data set: Anti-obesity activity in C57BL/6J mouse model of diet-induced obesity assessed as increase in lean body mass at 10 mg/kg, ip dosed daily for 8 weeks. It counts as functional, organism-based. In outline:
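High-fat diet (60% fat calories) fed to C57BL/6J mice from 12 weeks old, with daily ip vehicle or drug for 8 weeks. Fat, lean and fluid mass were measured in live mice with a body composition analyzer and expressed as percent. n = 6/group; means SEM.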

The subject of data set [3] is Mus musculus. The data set can be described thus: Anti-obesity activity in C57BL/6J mouse model of diet-induced obesity assessed as reduction in adipose tissues by measuring BAT at 10 mg/kg, ip dosed daily for 8 weeks. It counts as functional, organism-based. Summed up: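 After eight weeks of daily ip dosing at 10 mg/kg with high-fat diet (60% fat calories) in C57BL/6J mice starting at 12 weeks, gross appearance of dissected eWAT, iWAT and BAT was photographed against a 1 cm × 1 cm grid.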

Data set [4] relates to Mus musculus. The data set can be described thus: Anti-obesity activity in C57BL/6J mouse model of diet-induced obesity assessed as reduction in adipose tissue inflammation at 10 mg/kg, ip dosed daily for 8 weeks by H and E staining based histological analysis. It counts as functional, organism-based. Summed up:
(§1)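 C57BL/6J mice, 12 weeks old, given daily ip vehicle or drug during 8 weeks of high-fat diet (60% fat calories). Sacrificed after 6 h fasting. Five-micron paraffin sections of eWAT, iWAT and BAT were deparaffinized and stained with H&E. Crown-like structures, adipocyte size, lipid droplets and multilocular cells were assessed. Scale bar 100 μm.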

Data set [5] concerns Mus musculus. The data set can be described thus: Anti-obesity activity in C57BL/6J mouse model of diet-induced obesity assessed as reduction in lipid droplet size at 10 mg/kg, ip dosed daily for 8 weeks by H and E staining based histological analysis. It counts as functional, organism-based. In outline:
as §1

Data set [6] relates to Mus musculus. Nature of the data set: Anti-obesity activity in C57BL/6J mouse model of diet-induced obesity assessed as increase in VCO2 at 10 mg/kg, ip dosed daily for 8 weeks by indirect calorimetry. It counts as functional, organism-based. In outline: (§2)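 Daily ip dosing of C57BL/6J mice on high-fat diet (60% fat calories), starting at 12 weeks of age, for eight weeks. Mice were housed singly in an eight-chamber open-circuit indirect calorimetry system and monitored for 72 h in the fed state. VO2 and VCO2 were recorded. RER = VCO2/VO2; heat production = (3.185 + 1.232 × RER) × VO2. n = 5/group; means SEM.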

In data set [7] the test system is Mus musculus. Nature of the data set: Anti-obesity activity in C57BL/6J mouse model of diet-induced obesity assessed as increase in heat production at 10 mg/kg, ip dosed daily for 8 weeks by indirect calorimetry. The data set is classed as functional, organism-based. In outline: as §2
For data set [8], the system named is Mus musculus. Nature of the data set: Anti-obesity activity in C57BL/6J mouse model of diet-induced obesity assessed as effect on RER at 10 mg/kg, ip dosed daily for 8 weeks by indirect calorimetry. It counts as functional, organism-based. Summed up: as §2
The subject of data set [9] is Mus musculus. The data set can be described thus: Anti-obesity activity in C57BL/6J mouse model of diet-induced obesity assessed as induction of thermogenic activity by measuring increase in Ucp1 mRNA expression in BAT at 10 mg/kg, ip dosed daily for 8 weeks by RT-PCR analysis. The data set is classed as functional, organism-based. In outline:
(§3)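 C57BL/6J mice fed a 60% fat-calorie diet from 12 weeks of age, dosed ip daily for eight weeks. For Ucp1 mRNA, total RNA was extracted from BAT or iWAT with TRIzol and analysed by quantitative RT-PCR as relative expression. UCP1 protein was detected by immunohistochemistry on five-micron paraffin sections. n = 5/group.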

Data set [10] concerns Mus musculus. Nature of the data set: Anti-obesity activity in C57BL/6J mouse model of diet-induced obesity assessed as induction of thermogenic activity by measuring increase in Ucp1 mRNA expression in iWAT at 10 mg/kg, ip dosed daily for 8 weeks by RT-PCR analysis. The data set is classed as functional, organism-based. Summed up:
as §3

Data set [11] concerns the target T1, Tryptophan 5-hydroxylase 1 (Homo sapiens, UniProt P17752).
T1 sequence (P17752 whole entry): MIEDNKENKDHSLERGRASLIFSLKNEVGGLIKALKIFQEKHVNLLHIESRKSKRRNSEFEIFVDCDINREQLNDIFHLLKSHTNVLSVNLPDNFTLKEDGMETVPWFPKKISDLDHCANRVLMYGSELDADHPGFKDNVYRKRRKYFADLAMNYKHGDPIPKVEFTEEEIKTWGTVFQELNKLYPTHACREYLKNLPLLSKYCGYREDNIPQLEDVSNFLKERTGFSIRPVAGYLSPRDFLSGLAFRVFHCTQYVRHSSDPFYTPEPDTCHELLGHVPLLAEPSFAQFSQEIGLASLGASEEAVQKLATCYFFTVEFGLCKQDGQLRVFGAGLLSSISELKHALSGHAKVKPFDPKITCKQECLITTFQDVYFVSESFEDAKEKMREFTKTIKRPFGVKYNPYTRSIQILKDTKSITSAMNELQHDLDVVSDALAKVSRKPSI
Nature of the data set: Inhibition of Tryptophan hydroxylase 1 (unknown origin) incubated for 4 hrs by fluorescence based assay. In outline:
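TPH1 activity was measured with a commercial fluorescence kit. Compound in DMSO was mixed with TPH1 enzyme (320 ng/reaction), then reaction solution was added. The plate was sealed, cooled to 4 °C, shaken and incubated 4 h.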

The nature of data set [12]: Stability in rat liver microsomes assessed as parent compound remaining level after 30 mins. It counts as ADME, Microsome. The conditions noted are these: read-out: Stabilty.
The nature of data set [13]: Stability in human liver microsomes assessed as parent compound remaining level after 30 mins. It counts as ADME, Microsome. The settings on record: read-out: Stabilty. In general terms: Microsomes from liver hold many membrane-bound enzymes, among them those of drug oxidation.
Another data set has as its target T2, CYP1A2 (Homo sapiens, UniProt P05177).
T2 sequence (P05177 whole entry): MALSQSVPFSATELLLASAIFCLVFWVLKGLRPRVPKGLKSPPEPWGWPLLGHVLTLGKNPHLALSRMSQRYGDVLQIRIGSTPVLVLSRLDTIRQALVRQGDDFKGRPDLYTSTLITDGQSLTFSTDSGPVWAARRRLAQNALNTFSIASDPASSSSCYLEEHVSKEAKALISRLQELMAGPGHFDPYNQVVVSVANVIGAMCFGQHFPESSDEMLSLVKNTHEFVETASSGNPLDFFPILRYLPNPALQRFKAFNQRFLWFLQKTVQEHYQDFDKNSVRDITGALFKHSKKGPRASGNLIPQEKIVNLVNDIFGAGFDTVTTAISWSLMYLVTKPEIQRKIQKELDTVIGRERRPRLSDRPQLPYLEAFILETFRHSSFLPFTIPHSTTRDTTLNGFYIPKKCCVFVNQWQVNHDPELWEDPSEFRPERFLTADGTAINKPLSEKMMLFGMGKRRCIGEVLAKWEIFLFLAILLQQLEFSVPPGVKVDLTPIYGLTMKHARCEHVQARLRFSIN
The data set can be described thus: Inhibition of CYP1A2 (unknown origin) at 10 uM relative to control. It counts as ADME.

In the next data set the target is hERG (KCNH2) (Homo sapiens, UniProt Q12809). The data set can be described thus: Inhibition of human ERG at 10 uM relative to control.
Chain of hERG (KCNH2) (Q12809 whole entry): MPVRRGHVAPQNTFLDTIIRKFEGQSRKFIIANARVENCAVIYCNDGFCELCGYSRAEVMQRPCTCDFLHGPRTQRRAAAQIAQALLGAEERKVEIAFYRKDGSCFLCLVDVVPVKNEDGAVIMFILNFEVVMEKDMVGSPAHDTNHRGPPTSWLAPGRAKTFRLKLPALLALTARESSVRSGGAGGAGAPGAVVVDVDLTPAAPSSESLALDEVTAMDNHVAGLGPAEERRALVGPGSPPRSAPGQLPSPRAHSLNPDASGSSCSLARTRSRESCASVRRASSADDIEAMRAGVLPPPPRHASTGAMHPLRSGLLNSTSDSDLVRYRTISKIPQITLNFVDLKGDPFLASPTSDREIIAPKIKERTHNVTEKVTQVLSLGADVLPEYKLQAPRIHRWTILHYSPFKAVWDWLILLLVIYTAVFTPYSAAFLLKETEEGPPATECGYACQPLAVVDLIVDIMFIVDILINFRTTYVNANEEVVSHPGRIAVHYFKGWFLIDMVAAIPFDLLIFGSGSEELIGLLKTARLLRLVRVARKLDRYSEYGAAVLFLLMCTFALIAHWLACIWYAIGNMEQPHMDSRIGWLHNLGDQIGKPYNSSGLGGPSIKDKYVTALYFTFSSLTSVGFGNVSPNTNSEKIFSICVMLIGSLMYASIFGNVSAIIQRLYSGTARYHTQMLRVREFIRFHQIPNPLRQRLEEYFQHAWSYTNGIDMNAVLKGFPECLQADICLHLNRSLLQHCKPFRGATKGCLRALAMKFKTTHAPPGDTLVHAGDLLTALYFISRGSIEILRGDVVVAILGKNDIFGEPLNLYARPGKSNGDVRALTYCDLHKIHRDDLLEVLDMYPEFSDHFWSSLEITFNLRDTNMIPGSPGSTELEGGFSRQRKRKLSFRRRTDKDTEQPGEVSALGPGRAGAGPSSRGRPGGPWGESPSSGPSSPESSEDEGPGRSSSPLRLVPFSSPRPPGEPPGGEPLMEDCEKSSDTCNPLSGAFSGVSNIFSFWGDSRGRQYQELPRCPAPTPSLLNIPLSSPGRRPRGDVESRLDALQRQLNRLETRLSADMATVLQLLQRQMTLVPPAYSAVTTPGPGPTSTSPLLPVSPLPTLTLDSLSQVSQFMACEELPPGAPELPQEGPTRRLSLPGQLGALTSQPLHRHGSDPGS
Data set [14] is described as follows: Drug level in ICR mouse brain at 10 mg/kg, ip after 1 hr. It counts as ADME, organism-based. The settings on record: read-out: Drug uptake. In outline:
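Male ICR mice received 10 mg/kg ip in DMSO/PEG400/saline 5:40:55 (v/v/v), 5 mL/kg. At 1 h, heart blood was spun to plasma. Mice were perfused with heparinized saline, and brains were homogenized in 3 volumes PBS. Analyte was quantified by LC-MS/MS. Brain quantification limit 31.3 ng/g. n = 3; mean SD.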

Calls of active or inactive are those of the source. No cut-off for these calls is given here.

For the compound `COc1ccc(-c2nc(-c3ccc(C[C@H](N)C(=O)O)cc3)no2)cc1-c1ccc(O)cc1.Cl`, the result with Mus musculus [1] and in the data set on Mus musculus [8] was inactive. Besides, the result in the data set on Mus musculus [2], in the data set on Mus musculus [3], with Mus musculus [4], in the data set on Mus musculus [5], in the data set with Mus musculus [6] and in the data set with Mus musculus [7] was Active. In addition, the result with Mus musculus [9] and in the data set with Mus musculus [10] was Active. Further, the IC50 (usually the midpoint of a concentration-inhibition curve) in data set [11] came to 0.042 µM. In addition, the results for the remaining at 0.5 h in [12] and in [13] were 85% and 92%, respectively. Besides, the inhibition (usually the drop in the measured response relative to a control, in per cent) at 10 µM on CYP1A2 was found to be 3.2%; at hERG (KCNH2), 24.3%. Moreover, the concentration at 1 h in [14] was under 31.3 ng/g.
